# The source made the active and inactive calls. The calls are words filed in the database; no cut-off is given here.
# Experiments:
# [1] = test system: Mycolicibacterium smegmatis; experiment: Binding affinity to Mycobacterium smegmatis recombinant DprE1 assessed as residence time
# Method in brief: (§1)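 Progress curves (fluorescence vs time) recorded at several inhibitor concentrations with 75 nM Msm DprE1 in the FAD/HRP/Amplex Red coupled assay, pH 8.5, 25 °C. A single-step reversible slow-binding model was fitted globally, with vs and vi fitted per concentration and koff and Kiapp shared. Half-life and residence time were derived from koff.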
# Escherichia coli [2] = experiment: Antimicrobial activity against Escherichia coli ARC523 at 100 uM; assay type: functional, organism-based
# Method in brief: (§2)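 Nonmycobacterial panel of Candida albicans, Gram-negative and Gram-positive pathogens.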
# Klebsiella pneumoniae = experiment: Antimicrobial activity against Klebsiella pneumoniae ARC1865 at 100 uM; assay type: functional, organism-based; method in brief: as §2
# Haemophilus influenzae [3] = experiment: Antimicrobial activity against Haemophilus influenzae ARC158 at 100 uM; assay type: functional, organism-based; method in brief: as §2
# Cytochrome P450 2D6 = Cytochrome P450 2D6 (Homo sapiens, UniProt P10635); experiment: Inhibition of CYP2D6 (unknown origin); assay type: ADME
# Method in brief: (§3)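 CYP inhibition IC50 measured on isoforms CYP3A4, CYP2D6, CYP2C9, CYP2C19 and CYP1A2.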
# Cytochrome P450 1A2 = molecular target: T1, Cytochrome P450 1A2 (Homo sapiens, UniProt P05177); experiment: Inhibition of CYP1A2 (unknown origin); assay type: ADME; method in brief: as §3
# T1 sequence (P05177 whole entry): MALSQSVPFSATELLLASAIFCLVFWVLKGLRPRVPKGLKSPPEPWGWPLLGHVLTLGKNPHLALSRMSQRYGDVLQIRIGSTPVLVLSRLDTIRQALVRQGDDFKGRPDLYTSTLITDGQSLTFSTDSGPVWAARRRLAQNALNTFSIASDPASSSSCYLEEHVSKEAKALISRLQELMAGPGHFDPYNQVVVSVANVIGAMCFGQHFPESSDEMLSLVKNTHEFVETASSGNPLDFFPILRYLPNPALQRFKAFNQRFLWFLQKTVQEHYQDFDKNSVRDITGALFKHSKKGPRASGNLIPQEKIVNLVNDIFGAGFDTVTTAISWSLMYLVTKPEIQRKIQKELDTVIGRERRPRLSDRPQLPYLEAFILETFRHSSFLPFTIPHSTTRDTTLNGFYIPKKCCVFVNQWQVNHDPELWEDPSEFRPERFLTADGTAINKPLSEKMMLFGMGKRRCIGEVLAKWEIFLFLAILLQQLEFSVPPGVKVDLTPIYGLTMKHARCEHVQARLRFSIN
# [4] = test system: Mycolicibacterium smegmatis; experiment: Binding affinity to Mycobacterium smegmatis recombinant DprE1 assessed as dissociation constant; method in brief: as §1
# [5] = test system: Mycobacterium tuberculosis; experiment: Antimycobacterial activity against Mycobacterium tuberculosis H37Rv at >MIC after 21 to 28 days; assay type: functional
# [6] = Octanol-water partition coefficient, log D of the compound by shake-flask method; assay type: physicochemical
# [7] = test system: Mycobacterium tuberculosis; experiment: Antimycobacterial activity against Mycobacterium tuberculosis over expressing InhA after 5 days by standard microdilution method; assay type: functional; settings: 120 h
# [8] = Permeability of the compound from basolateral to apical side in human Caco2 cells; assay type: ADME, cell-based; settings: Caco-2, read-out: permeability
# Cytochrome P450 3A4 = Cytochrome P450 3A4 (Homo sapiens, UniProt P08684); experiment: Inhibition of CYP3A4 (unknown origin); assay type: ADME; method in brief: as §3
# [9] = Solubility of the compound in 0.1 M phosphate buffer at pH 7.4 after 24 hrs by UV and MS analysis; assay type: physicochemical
# Haemophilus influenzae [10] = experiment: Antimicrobial activity against Haemophilus influenzae ARC446 at 100 uM; assay type: functional, organism-based; method in brief: as §2
# [11] = test system: Mycobacterium tuberculosis; experiment: Antimycobacterial activity against Mycobacterium tuberculosis H37Rv under hypoxic condition after 6 days by resazurin assay; assay type: functional; settings: 144 h
# Escherichia coli [12] = experiment: Antimicrobial activity against Escherichia coli ARC524 at 100 uM; assay type: functional, organism-based; method in brief: as §2
# [13] = Intrinsic clearance in human liver microsomes at 1 uM up to 30 mins by LC-MS/MS analysis; assay type: ADME; settings: read-out: CLH
# [14] = test system: Mycolicibacterium smegmatis; experiment: Binding affinity to Mycobacterium smegmatis recombinant DprE1 assessed as half life; method in brief: as §1
# [15] = Intrinsic clearance in rat cryopreserved hepatocytes assessed per 10^6 cells at 1 uM up to 120 mins by LC-MS/MS analysis; assay type: ADME, cell-based, Hepatocyte; settings: read-out: CLH
# [16] = Fraction unbound in human plasma at 20 uM after 18 hrs by equilibrium dialysis method; assay type: ADME, cell-free
# [17] = test system: Mycobacterium tuberculosis; experiment: Antimycobacterial activity against Mycobacterium tuberculosis expressing GFP assessed as change bacterial morphology at 30 uM after 5 to 7 days; assay type: functional, organism-based
# Method in brief: (§4)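 GFP-expressing Mtb was grown several days in a microfluidic device with 7H9 flow medium. Compound at 30 μM was then flowed in from t = 118 h to t = 284 h, then washed out. Phase and GFP time-lapse images were taken at 1 h intervals to follow growth rate, morphology and lysis of single cells and microcolonies.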
# [18] = test system: Mycolicibacterium smegmatis; experiment: Antimicrobial activity against Mycobacterium smegmatis ATCC 607 at 100 uM; assay type: functional, organism-based
# Cytochrome P450 2C19 = Cytochrome P450 2C19 (Homo sapiens, UniProt P33261); experiment: Inhibition of CYP2C19 (unknown origin); assay type: ADME; method in brief: as §3
# [19] = test system: Mycobacterium tuberculosis; experiment: Antimycobacterial activity against Mycobacterium tuberculosis over expressing TopA after 5 days by standard microdilution method; assay type: functional; settings: 120 h
# Pseudomonas aeruginosa [20] = experiment: Antimicrobial activity against Pseudomonas aeruginosa ARC546 at 100 uM; assay type: functional, organism-based; method in brief: as §2
# Cytochrome P450 2C9 = Cytochrome P450 2C9 (Homo sapiens, UniProt P11712); experiment: Inhibition of CYP2C9 (unknown origin); assay type: ADME; method in brief: as §3
# [21] = Cytotoxicity against human A549 cells after 72 hrs by resazurin based fluorescence assay; assay type: cell-based; settings: read-out: MIC
# Method in brief: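 Cytotoxicity read as MMIC, the MIC on the A549 cell line.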
# [22] = Inhibition of Mycobacterium smegmatis recombinant DprE1 using farnesylphosphoryl-beta-D-ribofuranose as substrate assessed as conversion of amplex red to resorufin after 30 mins; design: species or system Mycolicibacterium smegmatis
# Method in brief: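 Msm DprE1 (thioredoxin-6His fusion of Msm Rv3790) at 75 nM, preincubated 30 min with 10 μM FAD. Buffer: 50 mM glycylglycine pH 8.5, 200 mM potassium glutamate, 0.002% Brij-35, 2% DMSO, 25 °C. Started with 300 μM farnesylphosphoryl-β-D-ribofuranose, 0.01 mg/mL HRP and 50 μM Amplex Red.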
# [23] = test system: Mycobacterium tuberculosis; experiment: Antimycobacterial activity against Mycobacterium tuberculosis expressing GFP assessed as reduction of bacterial growth rate at 30 uM after 5 to 7 days; assay type: functional, organism-based; method in brief: as §4
# [24] = test system: Mycobacterium tuberculosis; experiment: Antimycobacterial activity against Mycobacterium tuberculosis H37Rv after 5 days by standard microdilution method; assay type: functional; settings: 120 h
# [25] = Permeability of the compound from apical to basolateral side in human Caco2 cells; assay type: ADME, cell-based; settings: Caco-2, read-out: permeability
# [26] = test system: Mycobacterium tuberculosis; experiment: Antimycobacterial activity against Mycobacterium tuberculosis over expressing DprE1 after 5 days by standard microdilution method; assay type: functional; settings: 120 h
# [27] = Inhibition of Mycobacterium smegmatis DprE1 Y321H mutant using farnesylphosphoryl-beta-D-ribofuranose as substrate assessed as conversion of amplex red to resorufin after 30 mins; design: species or system Mycolicibacterium smegmatis
# Method in brief: (§5)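 Recombinant M. smegmatis DprE1 (thioredoxin-6His fusion), wild type or Y321H, 75 nM. Enzyme was preincubated 30 min in FAD assay mix: 50 mM glycylglycine pH 8.5, 200 mM potassium glutamate, 10 μM FAD, 0.002% Brij-35, 2% DMSO. Reaction was started with 300 μM farnesylphosphoryl-β-D-ribofuranose, 0.01 mg/mL HRP and 50 μM amplex red at 25 °C.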
# Pseudomonas aeruginosa [28] = experiment: Antimicrobial activity against Pseudomonas aeruginosa ARC545 at 100 uM; assay type: functional, organism-based; method in brief: as §2
# [29] = test system: Mycobacterium tuberculosis; experiment: Antimycobacterial activity against Mycobacterium tuberculosis expressing GFP assessed as bacterial lysis at 30 uM after 5 to 7 days measured after drug washout; assay type: functional, organism-based; method in brief: as §4
# [30] = test system: Mycobacterium tuberculosis; experiment: Antimycobacterial activity against Mycobacterium tuberculosis H37Rv infected in human THP1 cells after 7 days; assay type: functional, organism-based; settings: THP-1
# Streptococcus pneumoniae = experiment: Antimicrobial activity against Streptococcus pneumoniae ARC548 at 100 uM; assay type: functional, organism-based; method in brief: as §2
# [31] = test system: Mycolicibacterium smegmatis; experiment: Antimicrobial activity against Mycobacterium smegmatis mc2155 at 100 uM; assay type: functional, organism-based; settings: str. MC2 155
# [32] = test system: Mycolicibacterium smegmatis; experiment: Time dependent inhibition of Mycobacterium smegmatis recombinant DprE1 using farnesylphosphoryl-beta-D-ribofuranose as substrate assessed as conversion of amplex red to resorufin at 4.6 to 3333 nM
# Method in brief: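 Coupled fluorescence assay at 25 °C with 75 nM recombinant Msm DprE1 (wild type or Y321H) in 50 mM glycylglycine pH 8.5, 200 mM potassium glutamate, 10 μM FAD, 0.002% Brij-35, 2% DMSO. Enzyme preincubated 30 min, then started with 300 μM FPR, HRP and 50 μM Amplex Red. Progress curves followed over 0−40 min, with background subtracted.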
# Candida albicans = experiment: Antimicrobial activity against Candida albicans ARC527 at 100 uM; assay type: functional, organism-based; method in brief: as §2
# [33] = test system: Mycolicibacterium smegmatis; experiment: Ratio of IC50 for Mycobacterium smegmatis DprE1 Y321H mutant to IC50 for Mycobacterium smegmatis recombinant wild type DprE1; method in brief: as §5
# [34] = test system: Mycobacterium tuberculosis; experiment: Antimycobacterial activity against Mycobacterium tuberculosis over expressing PimA after 5 days by standard microdilution method; assay type: functional; settings: 120 h
# Staphylococcus aureus = experiment: Antimicrobial activity against Staphylococcus aureus ARC517 at 100 uM; assay type: functional, organism-based; method in brief: as §2
# Cytochrome P450 2C9, sequence (P11712 whole entry): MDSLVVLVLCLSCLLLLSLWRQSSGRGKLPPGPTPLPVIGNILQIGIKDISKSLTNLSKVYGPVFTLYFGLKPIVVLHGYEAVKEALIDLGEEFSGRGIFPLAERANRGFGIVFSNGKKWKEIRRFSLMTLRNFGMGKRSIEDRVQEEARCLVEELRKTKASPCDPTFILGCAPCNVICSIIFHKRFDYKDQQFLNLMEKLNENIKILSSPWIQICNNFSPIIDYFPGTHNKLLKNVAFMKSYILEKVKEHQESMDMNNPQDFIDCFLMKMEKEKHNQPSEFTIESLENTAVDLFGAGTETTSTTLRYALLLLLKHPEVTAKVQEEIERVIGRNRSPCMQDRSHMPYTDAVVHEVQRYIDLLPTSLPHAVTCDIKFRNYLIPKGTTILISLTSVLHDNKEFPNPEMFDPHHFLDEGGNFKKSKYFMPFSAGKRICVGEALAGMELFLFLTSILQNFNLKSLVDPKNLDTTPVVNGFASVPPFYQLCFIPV
# Cytochrome P450 3A4, sequence (P08684 whole entry): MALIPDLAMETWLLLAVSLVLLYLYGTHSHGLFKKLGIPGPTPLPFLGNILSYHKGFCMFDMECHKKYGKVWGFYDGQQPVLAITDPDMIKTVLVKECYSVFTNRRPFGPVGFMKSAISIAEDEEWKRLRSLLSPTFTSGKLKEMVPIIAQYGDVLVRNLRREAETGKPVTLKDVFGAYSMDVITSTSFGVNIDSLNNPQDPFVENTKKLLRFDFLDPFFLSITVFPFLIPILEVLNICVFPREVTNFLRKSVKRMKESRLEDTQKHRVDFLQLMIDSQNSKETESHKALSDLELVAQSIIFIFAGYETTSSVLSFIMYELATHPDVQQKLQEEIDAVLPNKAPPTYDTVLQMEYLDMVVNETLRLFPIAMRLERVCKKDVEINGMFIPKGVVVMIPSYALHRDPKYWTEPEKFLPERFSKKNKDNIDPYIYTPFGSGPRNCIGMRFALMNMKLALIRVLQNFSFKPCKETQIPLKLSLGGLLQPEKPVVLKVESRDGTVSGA
# Cytochrome P450 2D6, sequence (P10635 whole entry, canonical isoform): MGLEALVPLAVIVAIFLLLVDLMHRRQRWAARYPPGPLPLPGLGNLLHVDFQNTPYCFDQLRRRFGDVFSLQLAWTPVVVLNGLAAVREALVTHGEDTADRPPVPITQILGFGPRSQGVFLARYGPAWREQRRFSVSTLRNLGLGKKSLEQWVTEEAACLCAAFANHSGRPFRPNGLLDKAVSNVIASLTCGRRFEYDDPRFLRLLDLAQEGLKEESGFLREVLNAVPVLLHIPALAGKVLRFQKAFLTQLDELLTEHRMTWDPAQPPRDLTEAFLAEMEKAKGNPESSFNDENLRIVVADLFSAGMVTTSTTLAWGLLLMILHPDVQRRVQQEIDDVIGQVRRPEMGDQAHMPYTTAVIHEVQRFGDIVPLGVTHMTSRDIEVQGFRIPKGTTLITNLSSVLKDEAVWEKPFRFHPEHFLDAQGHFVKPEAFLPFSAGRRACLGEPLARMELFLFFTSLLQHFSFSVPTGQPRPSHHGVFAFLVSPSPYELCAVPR
# Cytochrome P450 2C19, sequence (P33261 whole entry): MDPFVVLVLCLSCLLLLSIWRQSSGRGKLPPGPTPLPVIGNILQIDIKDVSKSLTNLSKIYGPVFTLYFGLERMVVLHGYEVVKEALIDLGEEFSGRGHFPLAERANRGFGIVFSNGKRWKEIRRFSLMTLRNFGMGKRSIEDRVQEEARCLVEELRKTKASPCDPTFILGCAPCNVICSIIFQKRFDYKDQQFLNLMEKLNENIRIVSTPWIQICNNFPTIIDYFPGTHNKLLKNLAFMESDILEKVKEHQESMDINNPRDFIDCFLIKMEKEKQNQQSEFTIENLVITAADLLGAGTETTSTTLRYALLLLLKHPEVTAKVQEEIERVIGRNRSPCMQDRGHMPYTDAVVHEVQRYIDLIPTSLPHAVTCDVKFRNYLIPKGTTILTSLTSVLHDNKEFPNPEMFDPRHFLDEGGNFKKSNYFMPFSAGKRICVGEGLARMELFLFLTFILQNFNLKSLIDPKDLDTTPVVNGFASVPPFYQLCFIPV
smiles,measurement,setting,value
Cn1ncc(C(=O)N2CCC(Nc3cc(=O)[nH]c4ccc(F)cc34)CC2)c1Cl,TIME,[1],1.98 h
same,Activity,Escherichia coli [2],inactive
same,Activity,Klebsiella pneumoniae,inactive
same,Activity,Haemophilus influenzae [3],inactive
same,INH,Cytochrome P450 2D6,> 30 µM
same,INH,Cytochrome P450 1A2,> 30 µM
same,Kdiss,[4],0.00012 s⁻¹
same,MBC,[5],3.1 µM
same,logD,[6],2
same,MIC,[7],1.6 µM
same,Papp B→A,[8],13 ×10⁻⁶ cm/s
same,INH,Cytochrome P450 3A4,> 30 µM
same,solubility at 24 h,[9],105 µM
same,Activity,Haemophilus influenzae [10],inactive
same,IC80,[11],> 100 µM
same,Activity,Escherichia coli [12],inactive
same,microsomal CLint at 1 µM,[13],< 4.8 µL/min/mg
same,T1/2,[14],1.38 h
same,hepatocyte CLint at 1 µM,[15],5.6 µL/min/1e6 cells
same,"fraction unbound at 18 h, 20 µM",[16],0.4
same,Activity,[17],Active
same,Activity,[18],inactive
same,INH,Cytochrome P450 2C19,> 30 µM
same,MIC,[19],0.8 µM
same,Activity,Pseudomonas aeruginosa [20],inactive
same,INH,Cytochrome P450 2C9,> 30 µM
same,MCC at 72 h,[21],> 200 µM
same,IC50,[22],0.005 µM
same,Activity,[23],Active
same,MIC,[24],1.56 µM
same,Papp A→B,[25],0.6 ×10⁻⁶ cm/s
same,MIC,[26],100 µM
same,IC50,[27],9.47 µM
same,Activity,Pseudomonas aeruginosa [28],inactive
same,Activity,[29],Active
same,Activity,[30],Active
same,Activity,Streptococcus pneumoniae,inactive
same,Activity,[31],inactive
same,inhibition,[32],Active
same,Activity,Candida albicans,inactive
same,fold change (FC),[33],111
same,MIC,[34],1.6 µM
same,Activity,Staphylococcus aureus,inactive

# Reference: ChEMBL document CHEMBL3286182, “4-aminoquinolone piperidine amides: noncovalent inhibitors of DprE1 with long residence time and potent antimycobacterial activity” (J Med Chem, 2014)
